High-throughput results (PubChem)
Most compounds without a hit are left out; they make up all but 1.9% or so of the library.
RAD54 inh = blocks human RAD54 Holliday junction branch migration; Q92698; FAM/BHQ fluorescence; inhibition, % at 10.4 µM; 360,000 compounds, 0.14% hits;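 active means mean normalized replicate activity at least 40 and at least half of replicates scoring 40 or more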;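 further: 0% = median of neutral control wells and 100% = median of positive control wells; inhibitors cause a drop in the FAM fluorescence signal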
Target sequence (Q92698 whole entry, looked up): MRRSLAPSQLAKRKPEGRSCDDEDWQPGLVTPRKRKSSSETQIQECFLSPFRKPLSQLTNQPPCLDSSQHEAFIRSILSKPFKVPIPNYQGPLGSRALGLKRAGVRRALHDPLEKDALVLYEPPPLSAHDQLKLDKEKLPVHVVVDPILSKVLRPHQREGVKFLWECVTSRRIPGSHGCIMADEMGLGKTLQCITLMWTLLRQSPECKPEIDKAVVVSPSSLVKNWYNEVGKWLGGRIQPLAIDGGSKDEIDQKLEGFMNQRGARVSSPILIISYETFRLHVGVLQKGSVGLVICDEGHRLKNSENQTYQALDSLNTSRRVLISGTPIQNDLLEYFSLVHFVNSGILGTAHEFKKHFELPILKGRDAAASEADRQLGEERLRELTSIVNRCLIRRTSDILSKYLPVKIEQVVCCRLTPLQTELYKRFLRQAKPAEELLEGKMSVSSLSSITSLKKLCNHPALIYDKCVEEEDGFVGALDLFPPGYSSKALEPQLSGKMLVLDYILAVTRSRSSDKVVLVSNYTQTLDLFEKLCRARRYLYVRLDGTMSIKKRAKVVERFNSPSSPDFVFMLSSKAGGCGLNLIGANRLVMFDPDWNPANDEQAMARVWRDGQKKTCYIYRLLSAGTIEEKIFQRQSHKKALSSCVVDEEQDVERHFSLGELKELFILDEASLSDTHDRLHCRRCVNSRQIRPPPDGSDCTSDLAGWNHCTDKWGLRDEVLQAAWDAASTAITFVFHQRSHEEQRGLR
Ecoli rRNA inh = selective bacterial rRNA inhibition in E. coli | E. coli WT GFP vs humanized-ribosome RFP mutants, fluorescence, 24 h; active compounds read low; DMSO median 0, no signal -100 | GFP signal change (wild-type ribosome), % (test concentration not listed) | AID 720706 | 350,000 compounds, 1.6% hits;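 active means significant combined selectivity score with lowered wild-type GFP, culture density cut under 30%, mutant RFP and density less affected; inactive means any of these conditions unmet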
PglD DTNB = blocks C. jejuni PglD acetyltransferase activity. 360,000 compounds, 0.098% hits. inhibition, % at 12.5 µM. purified PglD enzyme, DTNB colorimetric CoA detection. AID 602405; in the data active means inhibition above about 16%, passing the limit was not always enough
RAD52 inh = RAD52 (human) annealing inhibition; recombinant RAD52 DNA annealing, FRET fluorescence; AID 651710; inhibition, % at 18.7 µM; P43351; 360,000 compounds, 0.46% hits;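 active means every replicate showing at least 50% inhibition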
Cneo AK release = Cryptococcus neoformans lysis via adenylate kinase release | lysis activity, % at 15 µM | 360,000 compounds, 0.2% hits | AID 651654 | C. neoformans lysis, adenylate kinase release luminescence, 4 h; normalised: neutral wells 0, clomiphene wells 100;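 active means mean lysis activity across replicates of at least 80%, whatever share of replicates individually reach that level; inactive means mean lysis activity below 80%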
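Material – Cryptococcus neoformans yeast cells · Quantity – 5 × 10^6 yeast cells/mL · Buffer or medium – YPD medium · Compound – single dose · Timing – 4 h static compound exposure, 37 °C, read 1 h post-reagent · Signal – adenylate kinase release luminescence · Read-out basis – lysis from increased AK signal · Benchmarks – Clomiphene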
Starred values were filed as active, the others as inactive; nt = not tested or not shown.

SMILES	RAD54 inh	Ecoli rRNA inh	PglD DTNB	RAD52 inh	Cneo AK release
CN1C[C@@H]2[C@H](c3ccccc31)[C@@H](CO)N2C(=O)Nc1ccccc1Cl	7.9	-7.1	0.8	-3.5	-0.5
N#CC(CO)(Cc1ccc(OC(F)F)cc1)c1nc2ccccc2[nH]1 (stereo not given)	nt	-20.8*	nt	-7.2	nt
CCOC(=O)C1=C(N)Oc2ccc3ccccc3c2C1c1ccc(O)cc1 (stereo not given)	3.7	-28.4	3.3	1.1	-1.8
CSc1nc(C)c(C(=O)Nc2ccccc2)c(C)c1C#N	-5.2	-21.0*	-3.4	-14.2	3.0
CCOC(=O)CNC(=S)N(Cc1ccccc1)Cc1cccs1	6.4	-26.4*	2.1	-13.2	2.5
COc1ccc2c3c(n(C)c2c1)[C@@H](CO)N(C(=O)CC1CC1)CC31CCN(C(=O)C2CCC2)CC1	nt	-4.2	nt	nt	nt
CCc1ccc(/C=C\C(=O)N2CCCC2)cc1	4.8	-19.1*	-3.0	-9.7	-0.5
CCN(c1ccccc1)S(=O)(=O)c1ccc(Cl)c(NC(=O)CSc2nnc(C)s2)c1	nt	-31.9*	nt	-7.0	nt
CN1C(=O)S/C(=C\c2ccc(-n3cncn3)cc2)C1=O	7.7	-22.2*	-1.9	-17.7	-0.5
Cc1ccccc1-c1ccc([C@H]2[C@@H](CO)N3CCCCN(C(=O)CN4CCOCC4)C[C@H]23)cc1	8.0	1.8	2.2	-6.0	49.1
C[C@H](CO)N1C[C@H](C)[C@@H](CN(C)Cc2ccc(C(=O)O)cc2)Oc2c(NC(=O)CCC(F)(F)F)cccc2C1=O	nt	-1.6	nt	nt	nt
O=C(NCCSCc1ccco1)Nc1cc(Cl)cc(Cl)c1	-5.6	-51.2*	-3.3	-34.7	-5.0
C[C@H](CO)N1C[C@H](C)[C@H](CN(C)S(=O)(=O)c2ccc(F)cc2)Oc2ccc(NC(=O)CCC(F)(F)F)cc2C1=O	6.6	-3.6	-0.9	-0.4	5.5
C[C@@H]1CCCCO[C@@H](CN(C)Cc2ccc(C(=O)O)cc2)[C@@H](C)CN([C@@H](C)CO)C(=O)c2cc(NC(=O)c3ccncc3)ccc2O1	4.0	0.8	3.1	104.9*	0.4
COc1ccc(CC(=O)NCC2CCN(C(=O)C(=O)c3cc4ccccc4o3)CC2)cc1	nt	3.0	nt	-17.4	nt
C=CCNC(=S)Nc1sc2c(c1C(N)=O)CCCC2	0.8	-30.6*	-8.9	-10.3	-0.8
O=C(C[C@@H]1CC[C@H](NC(=O)Cc2cccnc2)[C@@H](CO)O1)Nc1ccc(-c2ccccc2)cc1	-7.4	-6.3	4.9	8.6	44.6
CCc1nnc(NC(=O)CSc2nnc(-c3ccccc3O)o2)s1	-0.6	-26.5*	3.1	-22.2	-4.0
COc1cccc(CN2c3ccc(Br)cc3C(=O)CS2(=O)=O)c1	-8.4	-37.4*	-4.4	-20.3	-0.7
CC(C)NC(=O)Nc1ccc2c(c1)C(=O)N([C@H](C)CO)C[C@@H](C)[C@H](CN(C)Cc1ccncc1)O2	4.2	5.0	1.0	2.1	-1.6
C/C=C/c1ccc([C@@H]2[C@@H](CNC(=O)c3ccccc3)N(C(C)=O)[C@H]2CO)cc1	-2.9	-3.8	5.8	nt	80.6*
O=C(c1c[nH]c(C(=O)N2CCN(c3ccccc3F)CC2)c1)c1cccc(Cl)c1Cl	12.7	-27.5*	-5.0	-2.3	2.5
COc1ccc(Nc2nc(C(=O)N3CCc4ccccc4C3)cs2)cc1	nt	-48.0	nt	-12.6	nt
CCOc1ccc(C(=O)OCCN(CC)CC)cc1	-3.6	nt	2.2	nt	2.9
Cc1ccsc1C(=O)OCC(=O)Nc1ccc(Cl)cn1	-1.7	-22.9*	-0.9	-6.8	1.7
SMILES	RAD54 inh	Ecoli rRNA inh	PglD DTNB	RAD52 inh	Cneo AK release
CN(C)c1ccc(C(O)P(=O)(OC2CCCCC2)OC2CCCCC2)cc1 (stereo not given)	-3.7	-33.7*	-0.6	-5.9	-1.2
O=C(N[C@@H]1C=C[C@H](CC(=O)N2CCc3ccccc3C2)O[C@@H]1CO)C1CC1	nt	0.5	nt	1.1	nt
O=C1OC(c2ccccc2)Cc2cc(C(=O)N3CCN(c4ccc(F)cc4)CC3)ccc21 (stereo not given)	6.3	-29.4*	0.2	-20.2	3.6
C[C@@H]1CCCCO[C@H](CN(C)Cc2ccc(C(=O)O)cc2)[C@H](C)CN([C@H](C)CO)C(=O)c2cc(NC(=O)c3ccncc3)ccc2O1	4.5	2.4	1.4	103.0*	-2.4
COc1ccc(Cc2nc3ccc(C(=O)NCCc4ccncc4)cc3o2)cc1OC	-4.1	-4.2	-0.5	-10.4	-0.3
CCCc1cc(C(=O)Nc2cccc3ccccc23)n(C)n1	-1.3	-30.2*	5.0	-15.0	0.0
COc1ccc2c3c([nH]c2c1)[C@H](CO)N(C(=O)c1ccncc1)CC31CN(C(=O)NC(C)C)C1	nt	4.2	nt	nt	nt
Cn1nc(-c2ccccc2)c(CN2CCN(c3ncccn3)CC2)c1Cl	nt	-34.1*	nt	-14.1	nt
CC(C)NC(=O)C(=O)Nc1ccc2c(c1)N(S(=O)(=O)c1cccs1)CCC2	5.7	-18.2*	3.9	-6.1	2.0
O=C(c1c[nH]c2ccccc12)C(Cl)c1ccccc1 (stereo not given)	-3.1	-23.6*	-1.1	-14.9	-2.5
Clc1nc(Cl)c2ncn(-c3ccccc3)c2n1	6.8	-16.9*	2.0	-43.4	-1.6
COc1cc2c(cc1OC)C(c1c(Cl)cccc1Cl)NC(=O)C2 (stereo not given)	-5.4	4.4	1.7	-2.5	-0.7
CCCC#Cc1ccc(CC[C@H]2O[C@H]3CC[C@@H](CO)O[C@H]3C[C@@H]2n2cc(C(C)(C)O)nn2)cc1	nt	nt	nt	-12.1	nt
C[C@H](CO)N1C[C@H](C)[C@@H](CN(C)S(=O)(=O)c2cccs2)Oc2c(NS(=O)(=O)c3cccs3)cccc2C1=O	nt	-6.2	nt	nt	nt
COc1ccc(CN(C)C[C@H]2OCCCC[C@H](C)Oc3ccc(N(C)C)cc3C(=O)N([C@H](C)CO)C[C@@H]2C)cc1	1.5	1.1	3.3	-15.0	7.2
Cc1noc(C)c1C(c1ccccc1)c1ccccc1	nt	-46.6*	nt	-15.4	nt
CSCC[C@H](NC(=O)N1CCn2c1nc1ccccc12)C(=O)N1CCCCC1	1.9	-17.1*	0.4	-2.7	-1.6
CC(=O)Oc1cc(C)cc2oc(=O)cc(-c3ccccc3)c12	-1.4	-29.8	-1.4	-13.3	0.9
C[C@H]1CN([C@@H](C)CO)C(=O)Cc2cc(NS(=O)(=O)c3cccs3)ccc2O[C@@H]1CN(C)Cc1ccncc1	-5.1	-1.6	3.8	nt	1.4
O=C(Cc1ccccc1)N1CC(=O)N2[C@H](CO)[C@H](c3ccc(C#CCc4ccccc4)cc3)[C@H]2C1	nt	-50.5	nt	-5.4	nt
CC(C)CC#Cc1cnc2c(c1)C(=O)N([C@H](C)CO)C[C@H](C)[C@H](CN(C)C(=O)c1cccnc1)O2	-0.8	0.5	0.9	4.7	81.8*
COc1ccc(S(=O)(=O)N(C)C[C@@H]2Oc3c(NS(=O)(=O)c4ccc(C)cc4)cccc3C(=O)N([C@H](C)CO)C[C@H]2C)cc1	nt	-2.0	nt	-12.9	3.6
C[C@@H]1CN([C@@H](C)CO)C(=O)Cc2cc(NC(=O)Cc3cn(C)c4ccccc34)ccc2O[C@H]1CN(C)S(=O)(=O)c1ccc(Cl)cc1	nt	-8.3	nt	nt	nt
Cc1ccc(-c2cc(C(=O)Nc3c(C)n(C)n(-c4ccccc4)c3=O)[nH]n2)c(O)c1C	nt	-19.5*	nt	-12.6	nt
COC(=O)C1=CN(c2ccc(OC)cc2OC)C(N)=C(C#N)C1c1ccc(OC)cc1 (stereo not given)	nt	-25.8*	nt	-9.6	nt
Cc1cc(C)c2sc(N(CCN(C)C)C(=O)c3c(F)cccc3F)nc2c1	5.4	-37.4*	-1.0	37.4	1.3
Cn1c(N)c(C(=O)COC(=O)CSc2ccc3ccccc3c2)c(=O)n(C)c1=O	nt	-20.2	nt	-29.9	nt
Cc1ccc(S(=O)(=O)NC2CCN(Cc3cccc(OCCO)c3)CC2)cc1	-20.9	nt	-1.4	51.5*	-0.3
